Measured values taken from ChEMBL document CHEMBL1158603, “S-aryltriazole acyclonucleosides: synthesis and biological evaluation against hepatitis C virus” (Bioorg Med Chem Lett, 2010).
The source made the active and inactive calls. The calls are words filed in the database; no cut-off is given here.

tested on: Hepatitis C virus; test: Antiviral activity against HCV infected in human HuH5.2 cells assessed as inhibition of subgenomic RNA replication after 4 days by Steady-Glo luciferase assay; type: functional, organism-based; settings: Hepacivirus hominis
How it was run: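 Huh-5-2 replicon cells seeded at 5000/well in complete DMEM with 250 µg/mL G418, grown 24 h at 37 °C (5% CO2). Medium then replaced by threefold serial dilutions of compound in complete DMEM without G418. After 4 days at 37 °C, medium removed and luciferase activity read by luminescence.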

Row | Compound | Activity
1 | NC(=O)c1nc(SCc2cccc(C(F)(F)F)c2)n(COCCO)n1 | inactive
2 | COC(=O)c1nc(Sc2ccc(C)cc2)n(COCCOC(C)=O)n1 | inactive
3 | COC(=O)c1nc(Sc2cccc(C)c2)n(COCCOC(C)=O)n1 | inactive
4 | COC(=O)c1nc(Sc2ccc3ccccc3c2)n(COCCOC(C)=O)n1 | inactive
5 | COC(=O)c1nc(Sc2cccc(OC)c2)n(COCCOC(C)=O)n1 | inactive
6 | COc1ccc(Sc2nc(C(N)=O)nn2COCCO)cc1 | inactive
7 | COC(=O)c1nc(Sc2ccc(C(F)(F)F)cc2)n(COCCOC(C)=O)n1 | inactive
8 | NC(=O)c1nc(Sc2ccc(C(F)(F)F)cc2)n(COCCO)n1 | inactive
9 | NC(=O)c1nc(Sc2cccc(C(F)(F)F)c2)n(COCCO)n1 | inactive
10 | NC(=O)c1nc(Sc2cccc(F)c2)n(COCCO)n1 | inactive
11 | Cc1cccc(Sc2nc(C(N)=O)nn2COCCO)c1 | inactive
12 | COc1ccccc1Sc1nc(C(N)=O)nn1COCCO | inactive
13 | COC(=O)c1nc(Sc2ccc(OC)cc2)n(COCCOC(C)=O)n1 | inactive
14 | COc1cccc(Sc2nc(C(N)=O)nn2COCCO)c1 | inactive
15 | NC(=O)c1nc(Sc2ccccc2F)n(COCCO)n1 | inactive
16 | COC(=O)c1nc(Sc2cccc(C(F)(F)F)c2)n(COCCOC(C)=O)n1 | inactive
17 | NC(=O)c1nc(Sc2ccc(Cl)cc2)n(COCCO)n1 | inactive
18 | COC(=O)c1nc(Sc2ccccc2F)n(COCCOC(C)=O)n1 | inactive

Row | Compound | Activity
19 | NC(=O)c1nc(Sc2ccccc2C(F)(F)F)n(COCCO)n1 | inactive
20 | NC(=O)c1nc(Sc2ccc3ccccc3c2)n(COCCO)n1 | inactive
21 | COC(=O)c1nc(Sc2ccc(C(C)(C)C)cc2)n(COCCOC(C)=O)n1 | inactive
22 | COC(=O)c1nc(Sc2ccccc2OC)n(COCCOC(C)=O)n1 | inactive
23 | CC(C)(C)c1ccc(Sc2nc(C(N)=O)nn2COCCO)cc1 | inactive
24 | CCCSc1nc(C(=O)OC)nn1COCCOC(C)=O | inactive
25 | NC(=O)c1nc(Sc2ccccc2)n(COCCO)n1 | inactive
26 | COC(=O)c1nc(Sc2ccc(Cl)cc2)n(COCCOC(C)=O)n1 | inactive
27 | NC(=O)c1nc(Sc2ccc(F)cc2)n(COCCO)n1 | inactive
28 | COC(=O)c1nc(Sc2cccc(F)c2)n(COCCOC(C)=O)n1 | inactive
29 | COC(=O)c1nc(SCc2cccc(C(F)(F)F)c2)n(COCCOC(C)=O)n1 | inactive
30 | Cc1ccccc1Sc1nc(C(N)=O)nn1COCCO | inactive
31 | Cc1ccc(Sc2nc(C(N)=O)nn2COCCO)cc1 | inactive
32 | COC(=O)c1nc(Sc2ccccc2C(F)(F)F)n(COCCOC(C)=O)n1 | inactive
33 | COC(=O)c1nc(Sc2ccccc2)n(COCCOC(C)=O)n1 | inactive
34 | COC(=O)c1nc(Sc2ccccc2C)n(COCCOC(C)=O)n1 | inactive
35 | COC(=O)c1nc(Sc2ccc(F)cc2)n(COCCOC(C)=O)n1 | inactive
